Bioassay records (PubChem)
Most compounds without a hit are left out; they make up all but 1.5% or so of the library.
PKA-R1A activ: activators of PKA-R1A holoenzyme, primary screen, biochemical, fluorescence polarization, Cy5-IP20, bovine R1A, mouse PKAc. cAMP-dependent protein kinase type I-alpha regulatory subunit (Bos taurus) + …. PKA-R1A dissociation; scaled: DMSO 0%, 113 µM cGMP 100%. activation, % at 11.4 µM. 340,000 compounds, 0.083% hits;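 active = percent activation above the mean of all tested compounds plus 3 SD, cut at about 19% in these data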;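 note: higher means more PKAc released from R1A so a rise in polarization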
PKA-R2B activ: activators of PKA-R2B holoenzyme, primary screen, biochemical, fluorescence polarization, Cy5-IP20, human; cAMP-dependent protein kinase catalytic subunit beta (Homo sapiens) + cAMP-dependent …; PKA-R2B holoenzyme dissociation; R2B truncated from residue 108, S112A mutant; 0% DMSO only, 100% 113 µM cGMP; activation, % at 11.4 µM; 340,000 compounds, 0.079% hits;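 active = activation above a cutoff set at the mean over all compounds plus 3 SD, cut at about 18% in these data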;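 note: higher means more holoenzyme dissociation and a rise in polarization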
CRFR2-BP antag: antagonists of CRF-BP/CRF-R2 complex, primary screen, cell-based, HEK293, calcium dye fluorescence, uHTS; CRF-induced calcium fluorescence; inhibition, % at 11.8 µM; AID 588475, 2011; 350,000 compounds, 0.59% hits;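 active = inhibition of the ligand-induced calcium signal above about 50% at the single tested concentration, limit read from the data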
S100A4 inh HTS: inhibitors of S100A4-myosin IIA peptide binding, primary screen, biochemical, fluorescence polarization, TAMRA-MyoIIA peptide. inhibition, % at 10.7 µM. 360,000 compounds, 0.14% hits. AID 652163, 2013;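 active = mean inhibition of at least 70% across replicates, with every replicate also reaching that level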
Target sequence (P26447 whole entry, looked up): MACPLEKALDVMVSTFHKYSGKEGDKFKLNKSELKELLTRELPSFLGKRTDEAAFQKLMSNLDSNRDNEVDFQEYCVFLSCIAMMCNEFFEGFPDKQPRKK
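Compound dosing: one dose per compound; test system: human S100A4 monomer with TAMRA-labelled myosin IIA peptide; probe or stimulus: TAMRA-labelled myosin IIA heavy-chain peptide probe, 5 nM; medium: HEPES buffer with Ca2+, pH 7.2; schedule: 5 min incubation before reading; benchmarks: neutral control DMSO, positive control TFP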
SIRT5 inh: SIRT5 desuccinylase inhibitors, primary screen, biochemical, fluorescence imaging, single point, set 5; NAD-dependent protein deacylase sirtuin-5, mitochondrial (Homo sapiens), Q9NXA8; Purified SirT5, succinyl-peptide AMC, trypsin-coupled fluorescence; inhibition, % at 15 µM; 330,000 compounds, 1.1% hits; in the data active = inhibition above about 15%
Target sequence (Q9NXA8 whole entry, looked up): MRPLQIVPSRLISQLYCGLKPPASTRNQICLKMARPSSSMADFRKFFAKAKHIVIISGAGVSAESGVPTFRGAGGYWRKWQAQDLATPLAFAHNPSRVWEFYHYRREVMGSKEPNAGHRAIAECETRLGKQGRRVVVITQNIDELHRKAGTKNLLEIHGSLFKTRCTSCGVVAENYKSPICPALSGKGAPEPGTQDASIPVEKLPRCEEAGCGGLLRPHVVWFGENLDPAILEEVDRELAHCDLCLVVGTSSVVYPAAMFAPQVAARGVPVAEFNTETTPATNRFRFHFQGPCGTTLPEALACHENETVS
* = called active by the depositor; . = no result given.

SMILES	PKA-R1A activ	PKA-R2B activ	CRFR2-BP antag	S100A4 inh HTS	SIRT5 inh
C[C@@H]1CN([C@@H](C)CO)C(=O)c2cc(NC(=O)Nc3ccccc3)ccc2O[C@@H](C)CCCCO[C@@H]1CN(C)C	.	.	.	-25.2	-6.3
Cc1ccc(OCC(=O)Nc2ccc([N+](=O)[O-])cn2)cc1C	-8.5	-8.2	51.5*	.	.
COc1cccc(-c2ccc([C@H]3[C@H](CO)N4CCCCN(C(=O)NC(C)C)C[C@@H]34)cc2)c1	.	.	.	0.8	-1.1
COc1ccc2c3c([nH]c2c1)[C@H](CO)N(Cc1ccncc1)CC31CCN(C(=O)CN(C)C)CC1	.	.	.	-10.1	-7.3
COc1ccc(S(=O)(=O)Nc2ccc3c(c2)C(=O)N([C@@H](C)CO)C[C@H](C)[C@@H](CN(C)S(=O)(=O)c2ccccc2)OCCCC[C@@H](C)O3)cc1	.	.	.	7.4	20.8*
CCc1c(C)[nH]c2ccc(OC)cc2c1=S	-4.8	-9.9	-14.3	-2.6	-7.6
Cc1cc(C)cc(NC(=O)C2CC(=O)n3ncnc3N2)c1 (stereo not drawn)	-8.8	1.5	1.2	-1.9	-0.7
COc1ccc(CN(C)C[C@@H]2OCCCC[C@H](C)Oc3ccc(NC(=O)Nc4ccc5c(c4)OCO5)cc3C(=O)N([C@H](C)CO)C[C@H]2C)cc1	.	.	.	-2.6	-1.1
Cc1noc(C)c1S(=O)(=O)N(C)C[C@@H]1OCCCC[C@@H](C)Oc2ccc(NC(=O)Nc3cccc4ccccc34)cc2C(=O)N([C@H](C)CO)C[C@@H]1C	.	.	.	3.0	20.5*
O=C(CCCC(=O)N1CCN(c2ccc([N+](=O)[O-])cc2)CC1)c1ccccc1	-2.4	4.1	45.8	1.5	.
Cc1nn2c(N3CCN(C)CC3)cc(C(C)(C)C)nc2c1-c1ccccc1	-5.6	0.7	-48.3	-6.0	15.4*
COc1ccc2cc(C(=O)N3CCN(Cc4ccc5c(c4)OCO5)CC3)[nH]c2c1	-18.3	-8.8	50.1*	-4.0	-1.2
COc1cccc(NC(=O)N[C@@H]2C=C[C@@H](CC(=O)N3CCN(C)CC3)O[C@@H]2CO)c1	.	.	.	86.1*	0.8
CC(=O)Nc1nc2c(ccc3ccccc32)s1	2.2	-9.5	11.3	6.1	-1.3
COc1ccc2c3c([nH]c2c1)[C@H](CO)N(S(C)(=O)=O)CC31CN(CC2CCOCC2)C1	.	.	.	101.6*	3.4
CCCN(C)C[C@H]1Oc2cc(-c3cccnc3)ccc2S(=O)(=O)N([C@@H](C)CO)C[C@H]1C	.	.	.	3.5	-1.4
O=C(O)c1ccc(NC(=S)NC(=O)c2ccc(-c3ccccc3)cc2)cc1	-7.7	-10.8	78.2*	0.8	-2.2
C[C@@H]1CN([C@H](C)CO)C(=O)c2cc(C#Cc3ccc(F)cc3)cnc2O[C@@H]1CN(C)S(C)(=O)=O	.	.	.	3.8	-3.8
C[C@H](CO)N1C[C@H](C)[C@H](CN(C)Cc2ccccc2)Oc2cc(/C=C/c3ccccc3)ccc2S1(=O)=O	.	.	.	2.7	21.3*
CC(C)CC#Cc1ccc2c(c1)O[C@H](CN(C)C(=O)C1CCCCC1)[C@@H](C)CN([C@@H](C)CO)S2(=O)=O	.	.	.	1.6	26.9*
CCC(=O)Nc1ccc2c(c1)OC[C@H](C)N(Cc1ccccc1C(=O)O)C[C@H](C)[C@@H](OC)CN(C)C2=O	.	.	.	90.3*	.
Cc1oc(-c2ccc(Cl)cc2)nc1CN1CCCC(C(=O)N2CCOCC2)C1 (stereo not drawn)	5.5	-3.2	0.1	1.5	21.5*
Cc1cc(C)cc(NC(=S)Nc2ccccn2)c1	-16.6	4.2	-12.1	-4.7	2.6
COc1ccccc1CN(C)C[C@H]1OCc2ccccc2-c2c(n(C)c3ccccc23)C(=O)N([C@@H](C)CO)C[C@H]1C	.	.	.	-0.6	15.4*
CC(=NNC(=O)c1ccncc1)c1ccccc1Cl	4.8	-3.7	0.6	-4.4	.
